Screens deposited in PubChem BioAssay by several laboratories.
IMP-1 inh: blocks Pseudomonas aeruginosa IMP-1 metallo-beta-lactamase; 290,000 compounds, 0.45% hits; inhibition, % at 5.6 µM; purified IMP-1, nitrocefin hydrolysis, epi-absorbance fluorescence;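 active = inhibition above the mean plus 3 SD of all compounds in the same screening run, cut at about 4.5% in these data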;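 note: 0% = IMP-1 with DMSO and 100% = DMSO wells lacking enzyme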
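Assay system: purified recombinant IMP-1 beta-lactamase. Input: IMP-1 0.2 nM before substrate addition. Buffer or medium: Zinc- and detergent-supplemented HEPES buffer, pH 7.1. Schedule: 25 °C, 15 min preincubation, 25 min reaction. Signal: Epi-absorbance fluorescence, 480 nm excitation, 530 nm emission. Evaluation: percent inhibition from optical density relative to buffer-blank wells.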
CHT allo act: allosteric activators of human choline transporter CHT; Q9GZV3; CHT-expressing cells, membrane potential dye, choline EC20; hits give high values; LV-AA mutant CHT in HEK293 cells; B-score at 10 µM; 310,000 compounds, 0.49% hits; AID 488977;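 active = initial fluorescence not abnormally high and integrated response B-score, plate-corrected, over 3 SD above library mean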
CHT block: inhibits the human high affinity choline transporter; Q9GZV3; 310,000 compounds, 0.86% hits; CHT-expressing cells, membrane potential dye, choline response; hits give low values; B-score at 10 µM;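 active = B-score over 3 SD under the library average, and starting fluorescence ratio not unusually high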;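 note: choline stimulus applied at its EC90 after an EC20 pre-addition; B-score computed on integrated fluorescence ratio after choline addition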
ANO1 activ: activates or potentiates the mouse TMEM16A chloride channel; HEK293 TMEM16A/YFP-H148Q/I152L, iodide quench fluorescence; hits give low values; B-score at 10 µM; 340,000 compounds, 0.3% hits; AID 623877;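 active = fluorescence-ratio B-score plate-corrected deviation score at least 3 library SD below zero, with starting fluorescence score within 5 deviations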;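 note: channel opened by trigger with iodide after compound preincubation; score built on the fluorescence ratio of max minus min over baseline; more negative score means more quench and so TMEM16A activation or potentiation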
Target sequence (Q8BHY3 whole entry, looked up): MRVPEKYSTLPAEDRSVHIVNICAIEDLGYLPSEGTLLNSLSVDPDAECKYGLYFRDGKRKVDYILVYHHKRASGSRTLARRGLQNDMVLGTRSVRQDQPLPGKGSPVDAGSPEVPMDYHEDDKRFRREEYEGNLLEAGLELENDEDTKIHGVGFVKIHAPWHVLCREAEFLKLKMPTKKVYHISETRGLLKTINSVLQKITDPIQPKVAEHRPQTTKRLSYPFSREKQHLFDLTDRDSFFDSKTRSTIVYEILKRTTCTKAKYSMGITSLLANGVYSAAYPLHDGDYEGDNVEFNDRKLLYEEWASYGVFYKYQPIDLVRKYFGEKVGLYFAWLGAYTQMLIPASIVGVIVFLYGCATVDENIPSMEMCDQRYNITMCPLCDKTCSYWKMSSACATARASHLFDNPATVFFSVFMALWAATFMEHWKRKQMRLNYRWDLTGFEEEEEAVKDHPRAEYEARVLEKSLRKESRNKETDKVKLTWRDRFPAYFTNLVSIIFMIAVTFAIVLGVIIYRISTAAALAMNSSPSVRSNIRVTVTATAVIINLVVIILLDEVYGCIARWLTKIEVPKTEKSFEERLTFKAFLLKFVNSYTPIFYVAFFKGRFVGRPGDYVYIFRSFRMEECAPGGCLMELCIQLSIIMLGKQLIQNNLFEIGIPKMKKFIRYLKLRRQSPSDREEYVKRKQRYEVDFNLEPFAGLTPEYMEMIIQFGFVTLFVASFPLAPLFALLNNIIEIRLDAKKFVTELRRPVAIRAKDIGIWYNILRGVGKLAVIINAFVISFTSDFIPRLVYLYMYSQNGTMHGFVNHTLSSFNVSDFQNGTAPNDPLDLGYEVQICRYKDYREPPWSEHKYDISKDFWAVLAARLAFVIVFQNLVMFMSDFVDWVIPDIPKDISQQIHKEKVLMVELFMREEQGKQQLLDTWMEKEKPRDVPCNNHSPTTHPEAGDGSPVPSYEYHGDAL
VIM-2 inhibitor: blocks Pseudomonas aeruginosa VIM-2 metallo-beta-lactamase; AID 1527; inhibition, % at 5.6 µM; 290,000 compounds, 0.89% hits; purified VIM-2, nitrocefin hydrolysis, epi-absorbance fluorescence;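 active = inhibition above the mean of all tested compounds plus 3 SD, cutoff set per screening run, cut at about 7.5% in these data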;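 note: red hydrolysis product quenches plate fluorescence so inhibitors raise well fluorescence; 0% = enzyme with DMSO and 100% = DMSO without enzyme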
ANO1 block: blocks the mouse calcium-activated chloride channel TMEM16A; AID 588511; 310,000 compounds, 1.2% hits; HEK293 TMEM16A/YFP iodide influx fluorescence, ionomycin; normalized B-score (activity score, 25-100; higher = stronger inhibition) at 10 µM; Q8BHY3;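 active = ratio plate-corrected score three or more library SD toward inhibition, starting fluorescence score within five deviations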;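 note: score derived from kinetic fluorescence span divided by baseline fluorescence per well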
CHT block conf: confirmation of human choline transporter CHT inhibitors; shares compounds with CHT block; CHT-expressing cells, choline membrane potential dye; LV-to-AA substituted CHT, HEK293 cells; CHT activity remaining % of control (hits give low values), % at 10 µM; 2,400 compounds, 70% hits;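 active = choline transporter activity left, mean of duplicates at 10 µM, below buffer-only control mean minus 3 SD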;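 note: depolarization triggered by choline at its EC90 following an EC20 pre-addition; 0% = hemicholinium-3 full block and 100% = buffer-only control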
HEK293 MPD ctr: counter-screen for CHT inhibitors: effect in parental HEK293 cells; 2,400 compounds, 4% hits; membrane potential dye, choline response; active = decrease or increase beyond buffer ±3SD; membrane potential ratio readout (active if shifted either direction beyond buffer ±3SD; no single direction) at 10 µM; shares compounds with CHT block; AID 493222;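 note: parental cells lack the transporter so any hit is non-specific; ratio is peak minus trough fluorescence over baseline after EC90 choline challenge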
Active calls of the source: *; i = inactive; nt = not tested or not shown. The list is not random: actives were taken first. Their share in the collection is about 3.4%.

SMILES	IMP-1 inh	CHT allo act	CHT block	ANO1 activ	VIM-2 inhibitor	ANO1 block	CHT block conf	HEK293 MPD ctr
COC(=O)c1cc2ccsc2n1CC(=O)Nc1ccc(N(C)C)cc1	-2	i	i	i	-2	i	nt	nt
CN(C)c1ccc(C(=O)c2ccc(O)cc2O)cc1	-3	i	-6*	i	0	i	61%*	i
CC(/C=N/NC(=O)c1cc(-c2ccncc2)nc2ccccc12)=C\c1ccco1	-1	i	-7.5*	i	-5	i	40%*	i
O=C1CCC/C1=c1\s/c(=C/c2cccnc2)c(=O)n1-c1ccccc1	nt	nt	nt	i	nt	nt	nt	nt
O=C(Nc1nc2ccc(S(=O)(=O)N3CCCCC3)cc2s1)c1cccnc1	-3	i	-5.5*	i	-3	i	49%*	i
COc1ccc(NCc2ccc(OC)c(OC)c2)cc1	-4	i	i	nt	-5	i	nt	nt
O=C(Nc1ccc(S(=O)(=O)Nc2nccs2)cc1)c1c(F)c(F)c(F)c(F)c1F	-3	i	-5*	i	-3	i	35%*	i
CCn1c(SCC(=O)Nc2sccc2C(N)=O)nnc1C1CC1	nt	nt	nt	i	nt	nt	nt	nt
Cc1cc(C)cc(OCC(O)CN2CCC(CN3C(=O)c4cccc5cccc(c45)C3=O)CC2)c1 (stereo unspecified)	nt	i	-5.5*	i	nt	i	58%*	i
Cc1cc(C)nc(N2CCC(C(=O)NCc3cccs3)CC2)n1	0	i	-8.3*	i	-3	i	i	i
Cc1cc(CN(C)C(=O)c2cc(COc3ccc(F)cc3Cl)on2)n[nH]1	-3	i	-6*	i	-3	i	55%*	i
CN(C)C(=O)c1ccc(NC(=O)c2cccc(S(=O)(=O)N3CCN(Cc4ccccc4)CC3)c2)cc1	nt	nt	nt	i	nt	nt	nt	nt
O=C(NS(=O)(=O)c1ccccc1)c1ccccc1F	-2	i	i	i	-3	i	nt	nt
O=c1[nH]c(CSc2ncccn2)nc2c1cnn2-c1ccccc1	-2	i	i	i	-1	i	nt	nt
Cc1cc(C(=O)N2CCN(c3ncccn3)CC2)nn1C	-1	i	i	i	-1	i	nt	nt
C=C[C@@]1(C)CC(=O)[C@]2(O)[C@@]3(C)[C@@H](O)CCC(C)(C)[C@@H]3[C@H](OC(C)=O)[C@H](O)[C@@]2(C)O1	nt	i	-8.1*	i	nt	i	37%*	i
O=C(CSc1nnc(-c2ccncc2)n1Cc1ccco1)c1ccc(Cl)cc1	-4	i	-5.8*	i	-3	i	70%*	i
O=C(O)CC(C(=O)O)N1C(=O)/C(=C/C=C/c2ccco2)SC1=S (stereo unspecified)	-4	i	i	i	4	i	nt	nt
CCOC(=O)CC1(CC(=O)OCC)NC(=O)c2c(C)sc(C(=O)OCC)c2N1	-3	i	-5.1*	i	-2	i	38%*	i
Cc1ccc(-n2nc3c(c2NC(=O)c2ccco2)CS(=O)C3)cc1 (stereo unspecified)	-4	i	i	i	-1	i	nt	nt
CCN(CC)S(=O)(=O)c1cc(C(=O)N2CCc3ccccc32)ccc1Cl	-2	i	-5.8*	i	-1	i	67%*	i
O=C(C[n+]1cccc2ccccc21)c1ccc(Br)cc1	-3	i	-9.3*	i	-3	i	26%*	i
CN(CC1CCOCC1)C(=O)CC1C(=O)NCCN1Cc1ccc(F)c(F)c1 (stereo unspecified)	-2	i	i	i	-4	i	nt	nt
